# pEC50: −log10 of the molar value. “Also recorded” adds a separate entry of the source. Where two headings read alike, the source gives them in different places.
# How the values were obtained:
# MCF-7 cells [1] = experiment: MCF-7 cell proliferation assay; format: cell-based, human
# Summary of the method: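 MCF-7 cells exposed to test compound or E2 at six concentrations from 10–12 to 10–7 M in EA-free medium. Proliferation read as MTT product absorbance at 570 nm. Three independent trials, each in triplicate. % RME2 = 100 × (OD test − OD VC)/(max OD E2 − OD VC). EC50 from curve fitting. EEF = EC50 of E2/EC50 of sample. One-way ANOVA with Dunnett's test versus E2 at each concentration.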
# chicken embryo = experiment: Chicken embryonic assay; format: in vivo; conditions: egg injection, day 18
# S. typhimurium TA98 = experiment: Ames test, strain TA98; format: cell-based, Salmonella typhimurium
# S. typhimurium TA100 = experiment: Ames test, strain TA100; format: cell-based, Salmonella typhimurium
# [2] = test system: S. typhimurium tester strains (TA98, TA100, and TA102); experiment: Ames test, overall over three strains; format: cell-based, Salmonella typhimurium
# ERα = conditions: competing with E2; cited from earlier work
# ERβ = conditions: competing with E2; cited from earlier work
# MCF-7 cells [3] = conditions: proliferative activity at 10^–7 to 10^–5 M; cited from earlier work
# S. typhimurium = conditions: incorporation or preincubation Ames assays, 10–3333 μg/plate; cited from earlier work
# zebrafish embryos = conditions: cited from earlier work
# [4] = higher dose (0.5 mM: 450–500 μg/kg; E2 0.1 mM: 91 μg/kg)
# [5] = lower dose (0.05 mM: 45–50 μg/kg; E2 0.01 mM: 9.1 μg/kg)
# [6] = TA100 +S9, 5 × 10^–2 pmol/plate
# [7] = TA100 +S9, 5 × 10^–3 pmol/plate
# [8] = TA100 +S9, 5 × 10^–4 pmol/plate
# [9] = TA100 +S9, 5 × 10^–5 pmol/plate
# [10] = TA100 -S9, 5 × 10^–2 pmol/plate
# [11] = TA100 -S9, 5 × 10^–3 pmol/plate
# [12] = TA100 -S9, 5 × 10^–4 pmol/plate
# [13] = TA100 -S9, 5 × 10^–5 pmol/plate
# [14] = TA102 +S9, 5 × 10^–2 pmol/plate
# [15] = TA102 +S9, 5 × 10^–3 pmol/plate
# [16] = TA102 +S9, 5 × 10^–4 pmol/plate
# [17] = TA102 +S9, 5 × 10^–5 pmol/plate
# [18] = TA102 -S9, 5 × 10^–2 pmol/plate
# [19] = TA102 -S9, 5 × 10^–3 pmol/plate
# [20] = TA102 -S9, 5 × 10^–4 pmol/plate
# [21] = TA102 -S9, 5 × 10^–5 pmol/plate
structure (smiles),measurement,setting,value
O=c1c(-c2ccc(O)cc2)coc2cc(O)cc(O)c12 [genistein],EEF (estradiol equivalent factor),MCF-7 cells [1]; EC50 of E2 divided by that of the test compound,0.08
same,pEC50,"MCF-7 cells [1]; Homo sapiens, MCF7",9.92
same,max % RME2,MCF-7 cells [1]; highest % RME2 (relative maximum % E2) in test range 10^–12–10^–7 M,48%
same,LSI (liver somatic index),chicken embryo; [4],2.12 ± 0.14%
same,malformation rate,chicken embryo; [4],0.0%
same,mortality rate,chicken embryo; [4],50%
same,number of dead chicken embryo,chicken embryo; [4],5
same,number of malformation chicken embryo,chicken embryo; [4],0
same,weights: embryo,chicken embryo; [4],23.88 ± 2.02 g
same,weights: heart,chicken embryo; [4],0.20 ± 0.03 g
same,weights: liver,chicken embryo; [4],0.50 ± 0.09 g
same,LSI (liver somatic index),chicken embryo; [5],2.05 ± 0.44%
same,REEW (ratio of embryo to egg weight),chicken embryo; [5],0.41 ± 0.049
same,malformation rate,chicken embryo; [5],0.0%
same,mortality rate,chicken embryo; [5],40.0%
same,number of dead chicken embryo,chicken embryo; [5],4
same,number of malformation chicken embryo,chicken embryo; [5],0
same,weights: embryo,chicken embryo; [5],21.96 ± 0.73 g
same,weights: heart,chicken embryo; [5],0.17 ± 0.01 g
same,weights: liver,chicken embryo; [5],0.46 ± 0.10 g
same,MI,"S. typhimurium TA98; TA98 +S9, 0.5 pmol/plate",1.1
same,number of revertants/plate (M ± SD),"S. typhimurium TA98; TA98 +S9, 0.5 pmol/plate",26 ± 13 revertants/plate
same,MI,"S. typhimurium TA98; TA98 +S9, 5 pmol/plate",1.0
same,number of revertants/plate (M ± SD),"S. typhimurium TA98; TA98 +S9, 5 pmol/plate",23 ± 14 revertants/plate
same,MI,"S. typhimurium TA98; TA98 +S9, 50 pmol/plate",1.2
same,number of revertants/plate (M ± SD),"S. typhimurium TA98; TA98 +S9, 50 pmol/plate",28 ± 16 revertants/plate
same,MI,"S. typhimurium TA98; TA98 +S9, 5 × 10^–2 pmol/plate",1.2
same,number of revertants/plate (M ± SD),"S. typhimurium TA98; TA98 +S9, 5 × 10^–2 pmol/plate",28 ± 5 revertants/plate
same,MI,"S. typhimurium TA98; TA98 +S9, 5 × 10^–3 pmol/plate",1.2
same,number of revertants/plate (M ± SD),"S. typhimurium TA98; TA98 +S9, 5 × 10^–3 pmol/plate",28 ± 10 revertants/plate
same,MI,"S. typhimurium TA98; TA98 +S9, 5 × 10^–4 pmol/plate",1.0
same,number of revertants/plate (M ± SD),"S. typhimurium TA98; TA98 +S9, 5 × 10^–4 pmol/plate",24 ± 8 revertants/plate
same,MI,"S. typhimurium TA98; TA98 +S9, 5 × 10^–5 pmol/plate",0.8
same,number of revertants/plate (M ± SD),"S. typhimurium TA98; TA98 +S9, 5 × 10^–5 pmol/plate",19 ± 6 revertants/plate
same,MI,"S. typhimurium TA98; TA98 -S9, 0.5 pmol/plate",0.7
same,number of revertants/plate (M ± SD),"S. typhimurium TA98; TA98 -S9, 0.5 pmol/plate",15 ± 1 revertants/plate
same,MI,"S. typhimurium TA98; TA98 -S9, 5 pmol/plate",0.8
same,number of revertants/plate (M ± SD),"S. typhimurium TA98; TA98 -S9, 5 pmol/plate",18 ± 6 revertants/plate
same,MI,"S. typhimurium TA98; TA98 -S9, 50 pmol/plate",0.6
same,number of revertants/plate (M ± SD),"S. typhimurium TA98; TA98 -S9, 50 pmol/plate",13 ± 4 revertants/plate
same,MI,"S. typhimurium TA98; TA98 -S9, 5 × 10^–2 pmol/plate",0.7
same,number of revertants/plate (M ± SD),"S. typhimurium TA98; TA98 -S9, 5 × 10^–2 pmol/plate",16 ± 2 revertants/plate
same,MI,"S. typhimurium TA98; TA98 -S9, 5 × 10^–3 pmol/plate",0.5
same,number of revertants/plate (M ± SD),"S. typhimurium TA98; TA98 -S9, 5 × 10^–3 pmol/plate",11 ± 1 revertants/plate
same,MI,"S. typhimurium TA98; TA98 -S9, 5 × 10^–4 pmol/plate",0.6
same,number of revertants/plate (M ± SD),"S. typhimurium TA98; TA98 -S9, 5 × 10^–4 pmol/plate",13 ± 6 revertants/plate
same,MI,"S. typhimurium TA98; TA98 -S9, 5 × 10^–5 pmol/plate",0.7
same,number of revertants/plate (M ± SD),"S. typhimurium TA98; TA98 -S9, 5 × 10^–5 pmol/plate",15 ± 4 revertants/plate
same,MI,"S. typhimurium TA100; TA100 +S9, 0.5 pmol/plate",1.0
same,number of revertants/plate (M ± SD),"S. typhimurium TA100; TA100 +S9, 0.5 pmol/plate",307 ± 7 revertants/plate
same,MI,"S. typhimurium TA100; TA100 +S9, 5 pmol/plate",0.9
same,number of revertants/plate (M ± SD),"S. typhimurium TA100; TA100 +S9, 5 pmol/plate",301 ± 13 revertants/plate
same,MI,"S. typhimurium TA100; TA100 +S9, 50 pmol/plate",0.9
same,number of revertants/plate (M ± SD),"S. typhimurium TA100; TA100 +S9, 50 pmol/plate",296 ± 11 revertants/plate
same,MI,S. typhimurium TA100; [6],1.0
same,number of revertants/plate (M ± SD),S. typhimurium TA100; [6],308 ± 8 revertants/plate
same,MI,S. typhimurium TA100; [7],1.0
same,number of revertants/plate (M ± SD),S. typhimurium TA100; [7],313 ± 11 revertants/plate
same,MI,S. typhimurium TA100; [8],0.9
same,number of revertants/plate (M ± SD),S. typhimurium TA100; [8],301 ± 4 revertants/plate
same,MI,S. typhimurium TA100; [9],0.9
same,number of revertants/plate (M ± SD),S. typhimurium TA100; [9],294 ± 6 revertants/plate
same,MI,"S. typhimurium TA100; TA100 -S9, 0.5 pmol/plate",1.0
same,number of revertants/plate (M ± SD),"S. typhimurium TA100; TA100 -S9, 0.5 pmol/plate",103 ± 10 revertants/plate
same,MI,"S. typhimurium TA100; TA100 -S9, 5 pmol/plate",0.9
same,number of revertants/plate (M ± SD),"S. typhimurium TA100; TA100 -S9, 5 pmol/plate",96 ± 4 revertants/plate
same,MI,"S. typhimurium TA100; TA100 -S9, 50 pmol/plate",0.8
same,number of revertants/plate (M ± SD),"S. typhimurium TA100; TA100 -S9, 50 pmol/plate",80 ± 12 revertants/plate
same,MI,S. typhimurium TA100; [10],0.9
same,number of revertants/plate (M ± SD),S. typhimurium TA100; [10],97 ± 11 revertants/plate
same,MI,S. typhimurium TA100; [11],1.0
same,number of revertants/plate (M ± SD),S. typhimurium TA100; [11],100 ± 11 revertants/plate
same,MI,S. typhimurium TA100; [12],0.9
same,number of revertants/plate (M ± SD),S. typhimurium TA100; [12],94 ± 8 revertants/plate
same,MI,S. typhimurium TA100; [13],1.0
same,number of revertants/plate (M ± SD),S. typhimurium TA100; [13],98 ± 6 revertants/plate
same,Ames test outcome (signs of mutagenicity),"[2]; 5 × 10^–5 to 50 pmol/plate, with or without S9",did not significantly increase numbers at any strains and test concentrations; also recorded: did not demonstrate such a sign
same,max MI value,[2]; highest MI from test range 5 × 10^–5 to 50 pmol/plate,1.2
same,MI,"S. typhimurium TA102; TA102 +S9, 0.5 pmol/plate",1.1
same,number of revertants/plate (M ± SD),"S. typhimurium TA102; TA102 +S9, 0.5 pmol/plate",336 ± 17 revertants/plate
same,MI,"S. typhimurium TA102; TA102 +S9, 5 pmol/plate",1.0
same,number of revertants/plate (M ± SD),"S. typhimurium TA102; TA102 +S9, 5 pmol/plate",299 ± 4 revertants/plate
same,MI,"S. typhimurium TA102; TA102 +S9, 50 pmol/plate",1.1
same,number of revertants/plate (M ± SD),"S. typhimurium TA102; TA102 +S9, 50 pmol/plate",324 ± 28 revertants/plate
same,MI,S. typhimurium TA102; [14],1.0
same,number of revertants/plate (M ± SD),S. typhimurium TA102; [14],311 ± 18 revertants/plate
same,MI,S. typhimurium TA102; [15],1.0
same,number of revertants/plate (M ± SD),S. typhimurium TA102; [15],312 ± 13 revertants/plate
same,MI,S. typhimurium TA102; [16],0.9
same,number of revertants/plate (M ± SD),S. typhimurium TA102; [16],285 ± 10 revertants/plate
same,MI,S. typhimurium TA102; [17],0.9
same,number of revertants/plate (M ± SD),S. typhimurium TA102; [17],290 ± 4 revertants/plate
same,MI,"S. typhimurium TA102; TA102 -S9, 0.5 pmol/plate",1.0
same,number of revertants/plate (M ± SD),"S. typhimurium TA102; TA102 -S9, 0.5 pmol/plate",247 ± 18 revertants/plate
same,MI,"S. typhimurium TA102; TA102 -S9, 5 pmol/plate",0.9
same,number of revertants/plate (M ± SD),"S. typhimurium TA102; TA102 -S9, 5 pmol/plate",240 ± 8 revertants/plate
same,MI,"S. typhimurium TA102; TA102 -S9, 50 pmol/plate",0.8
same,number of revertants/plate (M ± SD),"S. typhimurium TA102; TA102 -S9, 50 pmol/plate",215 ± 27 revertants/plate
same,MI,S. typhimurium TA102; [18],0.9
same,number of revertants/plate (M ± SD),S. typhimurium TA102; [18],222 ± 30 revertants/plate
same,MI,S. typhimurium TA102; [19],0.8
same,number of revertants/plate (M ± SD),S. typhimurium TA102; [19],198 ± 8 revertants/plate
same,MI,S. typhimurium TA102; [20],0.8
same,number of revertants/plate (M ± SD),S. typhimurium TA102; [20],196 ± 20 revertants/plate
same,MI,S. typhimurium TA102; [21],0.8
same,number of revertants/plate (M ± SD),S. typhimurium TA102; [21],207 ± 5 revertants/plate
same,binding affinity for ERα,ERα,4%
same,binding affinity for ERβ,ERβ,87%
same,concentration of maximum proliferative activity in MCF-7 cells,MCF-7 cells [3],10^–6 M
same,mutagenic activity in Ames assays,S. typhimurium,No mutagenic activity
same,developmental toxicity in zebrafish model,zebrafish embryos; at 1–50 μM,showing developmental toxicity
same,survival rate for zebrafish embryos,zebrafish embryos; exposure at 0.025 to 0.1 mM,significantly decreased the survival rate
